Results reported in ChEMBL document CHEMBL1153929, “Exploration and synthesis of curcumin analogues with improved structural stability both in vitro and in vivo as cytotoxic agents” (Bioorg Med Chem, 2009).

How the values were obtained:
KB (human) = test: Cytotoxicity against human KB cells after 72 hrs by MTT assay
[1] = Hydrolytic stability assessed as compound degradation at 2 mg in sodium dihydrogen phosphate buffered 0.3% sodium carboxymethylcellulose solution at pH 7.4 after 45 hrs by HPLC; format: physicochemical; conditions: read-out: Activity
In short: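 2 mg of sample was vortexed into 1 ml of 0.3% (w/v) CMCNa solution in phosphate buffer at pH 7.4 and kept in the dark at 37 °C. HPLC peak areas were recorded. Degradation = (area at 0 h − area at end time) / area at 0 h × 100%.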

PC-3 = test: Cytotoxicity against human PC3 cells after 72 hrs by MTT assay; format: functional, cell-based; conditions: PC-3, 72 h
In short: (§1)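 Cells were plated at 5000 per well in 1640 medium with 5% heat-inactivated calf serum and penicillin/streptomycin, at 37 °C and 5% CO2. After 24 h, compounds in DMSO were added at final 100, 33.3, 11.1 and 3.7 µg/ml for 72 h. MTT (5 mg/ml in 0.9% NaCl) was then added for 3 h, the formazan dissolved in DMSO, and absorbance read at 570 nm.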

HeLa = test: Cytotoxicity against human HeLa cells after 72 hrs by MTT assay; format: functional, cell-based
In short: as §1

CNE = test: Cytotoxicity against human CNE cells after 72 hrs by MTT assay; format: functional, cell-based
In short: as §1

[2] = Cytotoxicity against human LS 174T cells after 72 hrs by MTT assay; format: functional, cell-based; conditions: LS174T
In short: as §1

BGC-823 = test: Cytotoxicity against human BGC823 cells after 72 hrs by MTT assay; format: functional, cell-based; conditions: BGC-823, 72 h
In short: as §1

HL-60 (human) = test: Cytotoxicity against human HL60 cells after 72 hrs by MTT assay; conditions: HL-60, 72 h

Row | degraded at 45 h [1] | SMILES | IC50 (KB (human)) | IC50 (PC-3) | IC50 (HeLa) | IC50 (CNE) | IC50 [2] | IC50 (BGC-823) | IC50 (HL-60 (human))
1 | 0% | O=C(/C=C/c1ccc(O)cc1)/C=C/c1ccc(O)cc1 | 41.5 µM | 48.9 µM | 217 µM | – | – | – | –
2 | 0% | C=CCOc1ccc(/C=C2\CCC/C(=C\c3ccc(OCC=C)c(OC)c3)C2=O)cc1OC | 102 µM | – | – | – | – | – | –
3 | 0% | O=C1/C(=C/c2ccc(OC3CCCCO3)cc2)CC/C1=C\c1ccc(OC2CCCCO2)cc1 (configuration not stated) | – | – | 39.1 µM | – | – | – | –
4 | 0% | COc1cc(/C=C2\CCC/C(=C\c3ccc(O)c(OC)c3)C2=O)ccc1O [CYCLOVALONE] | < 10.1 µM | – | – | 17.6 µM | 4.6 µM | – | –
5 | 0% | COc1cccc(/C=C2\CCC/C(=C\c3cccc(OC)c3OC)C2=O)c1OC | 179 µM | – | – | – | 84.5 µM | 55.3 µM | –
6 | 0% | O=C1/C(=C/c2ccc(F)cc2)CC/C1=C\c1ccc(F)cc1 | – | – | 1.2 µM | – | – | – | –
7 | 0% | O=C(/C=C/C=C/c1ccccc1)/C=C/C=C/c1ccccc1 | – | – | – | – | – | – | 36.5 µM
8 | 0% | COc1cccc(/C=C/C(=O)/C=C/c2cccc(OC)c2OC)c1OC | 24.3 µM | – | – | – | 48 µM | 24.4 µM | 4.5 µM
9 | 0% | C=CCOc1ccc(/C=C/C(=O)/C=C/c2ccc(OCC=C)cc2)cc1 | – | – | – | – | – | – | 64.6 µM
10 | 0% | O=C1/C(=C/C=C/c2ccccc2)CC/C1=C\C=C\c1ccccc1 | – | 117 µM | – | – | – | – | –
11 | 0% | Cn1cccc1/C=C1\CC/C(=C\c2cccn2C)C1=O | – | – | – | – | 9.2 µM | – | –
12 | 0% | O=C1/C(=C/c2ccccc2Br)CCC/C1=C\c1ccccc1Br | 55.3 µM | – | – | – | – | – | –
13 | 0% | O=C1/C(=C/c2cccc(Br)c2)CCC/C1=C\c1cccc(Br)c1 | 15.9 µM | – | 15.7 µM | – | 11.5 µM | – | –
14 | 0% | O=C1/C(=C/c2ccccc2Cl)CC/C1=C\c1ccccc1Cl | 96 µM | – | – | – | – | – | 87.2 µM
15 | 0% | C=CCOc1cc(/C=C2\CC/C(=C\c3ccc(OC)c(OCC=C)c3)C2=O)ccc1OC | – | – | – | – | – | 32.6 µM | –
16 | 0% | COc1ccccc1/C=C1\CC/C(=C\c2ccccc2OC)C1=O | – | 5.3 µM | – | – | – | – | 2.3 µM
17 | 0% | O=C1/C(=C/c2ccccc2C(F)(F)F)CC/C1=C\c1ccccc1C(F)(F)F | < 9.34 µM | – | – | – | 213 µM | – | –
18 | 0% | Cn1cccc1/C=C1\CCC/C(=C\c2cccn2C)C1=O | 2.3 µM | – | – | – | – | – | –
19 | 0% | CN(C)CCCOc1ccc(/C=C2\CC/C(=C\c3ccc(OCCCN(C)C)cc3)C2=O)cc1 | 3.3 µM | – | – | 2.4 µM | – | – | –
20 | 0% | O=C1/C(=C/c2ccc(OC3CCCCO3)cc2)CCC/C1=C\c1ccc(OC2CCCCO2)cc1 (configuration not stated) | – | – | – | – | 3.9 µM | – | 134 µM
21 | 0% | O=C1/C(=C/c2ccc3c(c2)OCO3)CC/C1=C\c1ccc2c(c1)OCO2 | – | – | – | – | – | – | 225 µM
22 | 0% | Cc1ccc(/C=C2\CCC/C(=C\c3ccc(C)s3)C2=O)s1 | 249 µM | 77.6 µM | – | – | – | – | –
23 | 0% | COc1cc(/C=C2\CCC/C(=C\c3cc(OC)c(OC)c(OC)c3)C2=O)cc(OC)c1OC | 117 µM | 22.7 µM | 27.5 µM | – | – | – | 29.3 µM
24 | 0% | COc1cc(/C=C2\CC/C(=C\c3cc(OC)c(OC)c(OC)c3)C2=O)cc(OC)c1OC | – | – | – | – | – | – | –
25 | 0% | Cc1ccc(C)c(/C=C2\CCC/C(=C\c3cc(C)ccc3C)C2=O)c1 | 35.3 µM | – | – | – | – | – | –

Row | degraded at 45 h [1] | SMILES | IC50 (KB (human)) | IC50 (PC-3) | IC50 (HeLa) | IC50 (CNE) | IC50 [2] | IC50 (BGC-823) | IC50 (HL-60 (human))
26 | 0% | O=C1/C(=C/c2ccccc2Br)CC/C1=C\c1ccccc1Br | 109 µM | 24.7 µM | – | 32.8 µM | – | – | –
27 | 0% | O=C1/C(=C/c2cccs2)CCC/C1=C\c1cccs1 [TENYLIDONE] | 86 µM | – | – | – | – | – | –
28 | 0% | O=C1/C(=C/c2ccc3ccccc3c2)CC/C1=C\c1ccc2ccccc2c1 | – | – | – | – | – | 38.1 µM | –
29 | 0% | O=C(/C=C/c1ccc(Br)o1)/C=C/c1ccc(Br)o1 | 24.5 µM | 34.3 µM | 16.8 µM | – | 58.8 µM | 30.9 µM | –
30 | 0% | COc1ccccc1/C=C/C(=O)/C=C/c1ccccc1OC | < 12.6 µM | – | 161 µM | – | – | – | < 12.6 µM
31 | 0% | CCOc1ccc(/C=C2\CC/C(=C\c3ccc(OCC)cc3)C2=O)cc1 | – | – | 24 µM | – | – | – | –
32 | 0% | O=C(/C=C/c1ccc(OC2CCCCO2)cc1)/C=C/c1ccc(OC2CCCCO2)cc1 (configuration not stated) | – | 43.4 µM | – | – | – | – | 0.3 µM
33 | 0% | CC(C)(C)c1ccc(/C=C/C(=O)/C=C/c2ccc(C(C)(C)C)cc2)cc1 | – | 12 µM | 21.8 µM | 89.8 µM | – | – | –
34 | 0% | CCOc1ccc(/C=C2\CCC/C(=C\c3ccc(OCC)cc3)C2=O)cc1 | – | – | – | – | 5.6 µM | – | 85.8 µM
35 | 0% | O=C1/C(=C/c2ccccc2Cl)CCC/C1=C\c1ccccc1Cl | 6.7 µM | 13.8 µM | – | – | 4.2 µM | 4.4 µM | 98.3 µM
36 | 0% | COc1cc(/C=C/C(=O)/C=C/c2cc(OC)c(OC)c(OC)c2)cc(OC)c1OC | 98.7 µM | 8.8 µM | 95 µM | – | 148 µM | – | –
37 | 0% | CN(C)c1ccc(/C=C2\CC/C(=C\c3ccc(N(C)C)cc3)C2=O)cc1 | – | – | – | – | – | – | –
38 | 0% | O=C(/C=C/c1ccc(F)cc1)/C=C/c1ccc(F)cc1 | 94.6 µM | 15.2 µM | – | – | 98.8 µM | – | –
39 | 0% | O=C1/C(=C/c2ccccc2C(F)(F)F)CCC/C1=C\c1ccccc1C(F)(F)F | 54 µM | – | 46.3 µM | – | – | – | –
40 | 0% | C=CCOc1ccc(/C=C2\CCC/C(=C\c3ccc(OCC=C)cc3)C2=O)cc1 | 85.3 µM | – | – | – | – | – | –
41 | 0% | O=C(/C=C/c1ccc2ccccc2c1)/C=C/c1ccc2ccccc2c1 | – | – | – | – | – | 39.7 µM | 69.2 µM
42 | 0% | O=C(/C=C/c1ccccc1C(F)(F)F)/C=C/c1ccccc1C(F)(F)F | < 3.7 µM | 0.35 µM | – | – | – | – | < 10 µM
43 | 0% | O=C1/C(=C/c2ccc(Br)s2)CC/C1=C\c1ccc(Br)s1 | – | – | – | – | 9 µM | – | –
44 | 0% | COc1cccc(/C=C2\CC/C(=C\c3cccc(OC)c3OC)C2=O)c1OC | – | – | 249 µM | – | – | – | –
45 | 0% | O=C1/C(=C/C=C/c2ccccc2)CCC/C1=C\C=C\c1ccccc1 | 29.4 µM | 61.5 µM | 49.9 µM | – | 24.3 µM | 15.6 µM | –
46 | 0% | CC(C)(C)c1ccc(/C=C2\CCC/C(=C\c3ccc(C(C)(C)C)cc3)C2=O)cc1 | 78.9 µM | – | – | – | – | – | –
47 | 0% | Cc1ccsc1/C=C/C(=O)/C=C/c1sccc1C | – | 138 µM | – | – | – | – | –
48 | 0% | O=C(/C=C/c1ccccc1Cl)/C=C/c1ccccc1Cl | 59 µM | – | – | – | – | – | 8.6 µM
49 | 0% | O=C1/C(=C/c2ccc(Br)o2)CCC/C1=C\c1ccc(Br)o1 | – | 21.8 µM | – | – | – | – | 65.8 µM
